In data set [1] the test system is Human immunodeficiency virus 1. As to the kind of experiment: Inhibition of HIV1 in sup T1 cells assessed as total reverse transcribed viral DNA at 2 uM by PCR. It counts as functional, organism-based. Put shortly: (§1)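 Sup T1 cells (RPMI 1640, 10% FCS) were pretreated 2 h with compound, then infected with HIV-1 Δenv/VSV-G (HXB2 backbone) at MOI 2 for 6 h. Total viral DNA was detected by Gag-specific PCR on 10 ng DNA with 3.5 mM MgCl2 and 29 cycles.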

For data set [2], the target named is Human immunodeficiency virus type 1 integrase (Human immunodeficiency virus 1) (UniProt Q7ZJM1). The data set is described as follows: Inhibition of HIV1 integrase binding to LTR DNA by fluorescence anisotrophy. Summed up: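 Competition anisotropy at 10°C in 20 mM Tris pH 7.4/185 mM NaCl. LEDGF/p75 peptide (500 nM) was preincubated 0.5 h with His-tagged IN (4 μM), then titrated into fluorescein-labeled 36-mer HIV-1 LTR DNA (10 nM). Excitation 480 nm, emission 530 nm.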

In data set [3] the target is Human immunodeficiency virus type 1 integrase (Human immunodeficiency virus 1, UniProt Q7ZJM1). As to the kind of experiment: Binding affinity to HIV1 integrase tetrameric form by fluorescence anisotrophy. Put shortly: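 Fluorescence anisotropy at 10°C in 20 mM Tris pH 7.4/185 mM NaCl (ionic strength 190 mM). His-tagged IN was titrated into fluorescein-labeled LEDGF/p75 peptide (0.05–0.1 μM) in 20 aliquots at 1-min intervals. Excitation was 480 nm and emission 530 nm. Kd was obtained from a Hill-equation fit.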

Data set [4] deals with Human immunodeficiency virus 1. As to the kind of experiment: Inhibition of HIV1 replication in human H9 cells assessed as reduction of p24 protein level after 10 days. In kind it is functional, organism-based. Put shortly: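 H9 T-lymphoid cells were preincubated 2 h with compound, then infected with wild-type HIV-1 HXB2 at MOI 0.1 (1 h adsorption at 37°C, then washed). Cells were cultured 10 days, and p24 released into the medium was measured by capture assay.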

The target in data set [5] is Human immunodeficiency virus type 1 integrase (Human immunodeficiency virus 1) (UniProt Q7ZJM1). The data set is described as follows: Inhibition of HIV1 integrase strand transfer activity in presence of LTR DNA template.
For data set [6], the system named is HeLa. As to the kind of experiment: Toxicity against human HeLa cells by MTT method. In kind it is cell-based. For orientation: Formazan colour is commonly taken as a measure of viable cells.
The target of data set [7] is Human immunodeficiency virus type 1 integrase (Human immunodeficiency virus 1) (UniProt Q7ZJM1). The data set is described as follows: Inhibition of HIV1 integrase 3'-end processing activity at 21 uM.
Data set [8] has the same target. The data set is described as follows: Inhibition of HIV1 integrase 3'-end processing activity.
Data set [9] has as its system Human immunodeficiency virus 1. As to the kind of experiment: Inhibition of HIV1 genome integration assessed as integrated viral DNA level at 2.5 uM by RT-PCR method. In kind it is functional. Summed up: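 Integrated proviral DNA in infected cells was measured by nested real-time PCR. The second round used SYBR green with 300 nM primers and 50 cycles (95°C 15 s, 60°C 60 s). Quantification used a standard curve from full-length HIV-1 HXB2 plasmid (5 ng–0.25 fg). Samples were run in quadruplicate. Results are expressed as percentage of integrated viral DNA.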

Data set [10] deals with Human immunodeficiency virus 1. The data set is described as follows: Inhibition of HIV1 Tat-mediated HIV1 reporter gene expression in human TZM-bl HeLa MAGI cells. In kind it is functional, organism-based. Summed up: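 TZM-bl (HeLa MAGI) cells carrying a Tat/TAR-driven β-galactosidase reporter were grown in DMEM with 10% FCS, seeded at 10 × 10^3 cells per well, and infected with HIV-1 at equal MOI. Read-out was reporter expression by MAGI assay.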
(In general: In a reporter assay the amount or activity of a reporter protein is the signal.)

Data set [11] concerns Human immunodeficiency virus 1. The data set is described as follows: Effect on HIV1 replication in sup T1 cells assessed as total reverse transcribed viral DNA level at 12.5 uM by PCR. In kind it is functional, organism-based. Put shortly:
as §1

The values that follow come from ChEMBL document CHEMBL1142225, “Inhibiting HIV-1 integrase by shifting its oligomerization equilibrium” (Proc Natl Acad Sci U S A, 2007).

The source made the active and inactive calls. The calls are words filed in the database; no cut-off is given here. A value given as a limit tells only on which side of the number the result lay.

Human immunodeficiency virus type 1 integrase (Human immunodeficiency virus 1), sequence (Q7ZJM1 as listed by the source): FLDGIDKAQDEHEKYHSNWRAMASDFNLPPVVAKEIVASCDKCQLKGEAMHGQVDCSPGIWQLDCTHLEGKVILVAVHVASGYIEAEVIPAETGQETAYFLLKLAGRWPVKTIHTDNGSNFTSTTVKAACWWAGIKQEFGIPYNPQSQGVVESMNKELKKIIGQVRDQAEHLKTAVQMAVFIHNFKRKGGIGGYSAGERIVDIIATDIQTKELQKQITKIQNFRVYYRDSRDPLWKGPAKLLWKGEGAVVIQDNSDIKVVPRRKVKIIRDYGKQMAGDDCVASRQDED
Human immunodeficiency virus type 1 integrase, sequence (Q7ZJM1 whole entry): as the sequence (Q7ZJM1 as listed by the source) above

As for `Cc1cn([C@H]2C[C@H](N=[N+]=[N-])[C@@H](CO)O2)c(=O)[nH]c1=O`, the outcome in [1] was Active.

On to H-WIHAEIKNSLKIDNLDVNRCIEALD-OH, for which, in data set [2], the fold inhibition was found to be 3 fold. The compound further showed a Kd in data set [3] of 4.4 µM.

For the compound H-WKKIRRFVSQVIM-OH, the result in data set [4], in data set [5], in [7] and in [8] was Active. The Activity was 6 in data set [2], “Non-toxic” in [6] and “Dose-dependent effect” in data set [10]. Besides, the inhibition at 2.5 µM in [9] is over 90%. Moreover, the Kd in data set [3] was determined as 12 µM. For the same compound, the result in [11] was inactive.

In the case of H-WNSLKIDNLDV-OH, the result in [4] and in data set [8] was Active. Besides, the fold inhibition in data set [2] stood at 3 fold. Further, the values for the Activity entry in data set [6] and in data set [10] were “Non-toxic” and “Dose-dependent effect”, respectively. The inhibition at 2.5 µM in data set [9] is over 90%. The Kd in data set [3] came to 3.7 µM. Further, the result in data set [11] was inactive.

In general, Kd refers to the free concentration of one partner at which half of the binding sites on the other are occupied at equilibrium, for simple one-to-one binding. The low end stands for higher affinity, the high end for lower affinity. The inhibition is the percentage by which the read-out fell short of the control.
